From ChEMBL document CHEMBL3351944 (J Nat Prod, 2014)

Experiments:
MDCK [1] = experiment: Apparent permeability from basolateral side to apical in MDCK cells expressing MDR1 at 10 uM after 60 mins by LC/MS analysis; format: ADME, cell-based, Canis lupus familiaris; details: dog, 1 h
MDCK [2] = experiment: Apparent permeability from basolateral side to apical in verapamil pretreated MDCK cells expressing MDR1 at 10 uM after 60 mins by LC/MS analysis; format: ADME, cell-based, Canis lupus familiaris; details: dog, 1 h
MCF7 [3] = experiment: Antiproliferative activity against human MCF7 cells assessed as growth inhibition after 72 hrs by MTS/PMS assay; format: functional, cell-based; details: MCF7, 72 h
How it was run: (§1)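 MCF7 cells seeded at 2000/well and left to attach overnight. Six-point curves in duplicate over 100 nM–100 μM for test compounds and 1 nM–1 μM for geldanamycin, 1% DMSO final, 72 h at 37 °C. Growth read by MTS/PMS and normalized to 1% DMSO controls. At least two independent experiments; nonlinear regression gave IC50 and % inhibition.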

[4] = molecular target: T1, Kappa-type opioid receptor (Homo sapiens, UniProt P41145); experiment: Agonist activity at human kappa opioid receptor expressed CHO cells co-expressing Galphaq16 assessed as calcium mobilization by fluorescence assay; format: functional, cell-based
T1 sequence (P41145 whole entry): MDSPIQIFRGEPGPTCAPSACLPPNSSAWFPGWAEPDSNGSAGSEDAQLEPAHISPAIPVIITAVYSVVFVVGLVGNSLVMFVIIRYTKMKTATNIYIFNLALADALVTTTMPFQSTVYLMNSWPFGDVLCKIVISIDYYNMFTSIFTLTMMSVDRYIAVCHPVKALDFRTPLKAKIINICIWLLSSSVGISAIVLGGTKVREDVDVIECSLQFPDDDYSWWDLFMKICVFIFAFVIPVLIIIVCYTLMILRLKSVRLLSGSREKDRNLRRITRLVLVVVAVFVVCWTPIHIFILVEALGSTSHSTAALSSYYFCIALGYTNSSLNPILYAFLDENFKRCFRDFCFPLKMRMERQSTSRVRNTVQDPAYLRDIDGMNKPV
How it was run: (§2)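 CHO cells stably expressing KOP and Gαq16, grown overnight at 37 °C. Loaded with Calcium 5 dye in HBSS with 20 mM HEPES, 0.25% BSA, 1% DMSO, […], 1 h at 37 °C. Compounds added as 10× dilutions, top 10 μM. Fluorescence change over baseline recorded for 60 s. 10-point curves in duplicate, n = 2. Nonlinear regression gave EC50 and Emax.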

MCF7 [5] = experiment: Antiproliferative activity against human MCF7 cells assessed as growth inhibition after 72 hrs by MTS/PMS assay relative to DNSO-treated control; format: functional; how it was run: as §1
[6] = molecular target: T1, Kappa-type opioid receptor; experiment: Agonist activity at human kappa opioid receptor expressed CHO cells co-expressing Galphaq16 assessed as calcium mobilization by fluorescence assay relative to (-)-U69593; format: functional, cell-based; how it was run: as §2

| SMILES | permeability (MDCK [1]) | permeability (MDCK [2]) | IC50 (MCF7 [3]) | EC50 [4] | inhibition (INH) (MCF7 [5]) | Emax [6] |
| --- | --- | --- | --- | --- | --- | --- |
| COc1cc2nc(N3CCN(C(=O)c4ccco4)CC3)nc(N)c2cc1OC [PRAZOSIN] | 6.7% | 35.5% |  |  |  |  |
| COC(=O)[C@@H]1C[C@H](OC(C)=O)C(=O)[C@H]2[C@@]1(C)CC[C@H]1C(=O)O[C@H](c3ccoc3)C[C@]21C [SALVINORIN A] | 21.2% | 54.2% | > 100000 nM |  |  |  |
| COC(=O)[C@@H]1C[C@H](OC(C)=O)C(=O)[C@H]2[C@@]1(C)CC[C@H]1C(=O)O[C@H](CC3=CC(=O)C=CC3=O)C[C@]21C |  |  | 6540 nM | 2.5 µM | 77% | 27% |
| O=C1C=CC(=O)C=C1 [BENZOQUINONE] |  |  | 2570 nM |  | 85% |  |
| COC(=O)[C@@H]1C[C@H](OC(C)=O)C(=O)[C@H]2[C@@]1(C)CC[C@H]1C(=O)O[C@H](CC3=CC(=O)C(OC)=CC3=O)C[C@]21C | 9.7% | 38.4% | 5840 nM | > 10 µM | 83% |  |
| Cn1c(=O)c2c(ncn2C)n(C)c1=O [CAFFEINE] | 85.9% | 73% |  |  |  |  |
| COC1=C2C[C@@H](C)C[C@H](OC)[C@H](O)[C@@H](C)/C=C(\C)[C@H](OC(N)=O)[C@@H](OC)/C=C\C=C(/C)C(=O)NC(=CC1=O)C2=O [GELDANAMYCIN] |  |  | 40 nM |  | 81% |  |
| COC(=O)[C@@H]1C[C@H](OC(C)=O)C(=O)[C@H]2[C@@]1(C)CC[C@H]1C(=O)O[C@H](CC3=CC(=O)C(OC)=C(OC)C3=O)C[C@]21C | 5% | 47.2% | 2700 nM | > 10 µM | 86% |  |
